Square brackets hold non-standard residues; d marks the D form. Peptide text beside a SMILES is read from it. * marks the point of attachment. AMC = Cc1cc(=O)oc2cc(N*)ccc12; Pip = O=C(O)[C@@H]1CCCCN1; Cbz = O=C(OCc1ccccc1)*; AEEA = NCCOCCOCC(=O)O
Experiments:
[1] = biological target: T1, DPPIV (Homo sapiens, UniProt P27487); test: Kinetics of fluorogenic substrate cleavage by DPPIV; type: biochemical
[2] = biological target: T2, APCE (Homo sapiens, UniProt Q12884); test: Kinetics of fluorogenic substrate cleavage by APCE; type: biochemical; settings: for kcat, APCE / Km: pH 7.5, 22 °C, 20 min; for Km: read-out: Km, APCE
T2 sequence (Q12884 24-760 limits assumed): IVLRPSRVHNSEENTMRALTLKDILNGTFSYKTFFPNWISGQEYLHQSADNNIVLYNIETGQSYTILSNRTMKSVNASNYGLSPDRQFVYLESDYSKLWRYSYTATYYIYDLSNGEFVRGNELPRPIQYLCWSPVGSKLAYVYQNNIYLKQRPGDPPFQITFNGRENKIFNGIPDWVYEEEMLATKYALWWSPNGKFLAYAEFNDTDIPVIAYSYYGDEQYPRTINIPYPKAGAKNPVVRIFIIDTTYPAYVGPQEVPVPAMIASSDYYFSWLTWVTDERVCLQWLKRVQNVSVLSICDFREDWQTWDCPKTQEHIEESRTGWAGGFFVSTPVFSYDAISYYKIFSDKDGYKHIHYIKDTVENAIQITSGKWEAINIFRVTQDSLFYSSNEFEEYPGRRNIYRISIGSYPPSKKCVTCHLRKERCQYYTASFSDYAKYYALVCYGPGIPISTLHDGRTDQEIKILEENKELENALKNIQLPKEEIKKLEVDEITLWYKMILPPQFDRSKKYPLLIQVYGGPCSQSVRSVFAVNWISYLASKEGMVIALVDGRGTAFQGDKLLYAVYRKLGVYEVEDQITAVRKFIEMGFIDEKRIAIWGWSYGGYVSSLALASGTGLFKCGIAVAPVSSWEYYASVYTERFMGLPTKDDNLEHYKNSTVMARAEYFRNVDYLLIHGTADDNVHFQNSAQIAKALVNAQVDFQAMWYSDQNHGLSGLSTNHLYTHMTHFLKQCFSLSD

[3] = biological target: T2, APCE; test: Cleavage of inhibitor by APCE during incubation; type: biochemical; settings: for hydrolysis of inhibitor by APCE: lengthy incubations with APCE
[4] = biological target: T2, APCE; test: APCE inhibition, fluorogenic substrate Z-Gly-Pro-AMC; type: biochemical; settings: for inhibitory effect on APCE: result in words
In short: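 Human-plasma-purified APCE in 25 mM sodium phosphate, pH 7.5, with 1.0 mM EDTA and 4% methanol; 20 min at 22 °C. Z-Gly-Pro-AMC at five concentrations (10–500 μM range) crossed with four inhibitor concentrations around the expected Ki. Released AMC followed over time (ex 360/em 460 nm) against an AMC standard curve. Competitive mode set by Lineweaver–Burk; Ki from competitive-equation fit, best fit ± standard error.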

[5] = system: recombinant FAP; settings: cited from earlier work
[6] = biological target: FAP; settings: read-out: Ki for FAP; cited from earlier work
[7] = biological target: T1, DPPIV; settings: read-out: Ki for DPPIV; cited from earlier work
[8] = system: CSCC[C@H](N)C(=O)N[C@@H](CCC(=O)O)C(=O)N1CCC[C@H]1C(=O)N[C@@H](CC(C)C)C(=O)NCC(=O)N[C@@H](Cc1c[nH]c2ccccc12)C(=O)N[C@@H](CCC(N)=O)C(=O)N[C@@H](CC(C)C)C(=O)N[C@H](C(=O)N[C@@H](CO)C(=O)NCC(=O)N1CCC[C@H]1C(=O)Nc1ccc2c(C)cc(=O)oc2c1)[C@@H](C)O; test: Kinetics of fluorogenic substrate cleavage by APCE; type: biochemical, human; settings: other: pH 7.5, 22 °C, 20 min
[9] = system: CSCC[C@H](N)C(=O)N[C@@H](CCC(=O)O)C(=O)N1CCC[C@H]1C(=O)N[C@@H](CC(C)C)C(=O)NCC(=O)N[C@@H](CCCNC(=N)N)C(=O)N[C@@H](CCC(N)=O)C(=O)N[C@@H](CC(C)C)C(=O)N[C@H](C(=O)N[C@@H](CO)C(=O)NCC(=O)N1CCC[C@H]1C(=O)Nc1ccc2c(C)cc(=O)oc2c1)[C@@H](C)O; test: Kinetics of fluorogenic substrate cleavage by APCE; type: biochemical, human; settings: other: pH 7.5, 22 °C, 20 min

T1 sequence (P27487 whole entry, species assumed): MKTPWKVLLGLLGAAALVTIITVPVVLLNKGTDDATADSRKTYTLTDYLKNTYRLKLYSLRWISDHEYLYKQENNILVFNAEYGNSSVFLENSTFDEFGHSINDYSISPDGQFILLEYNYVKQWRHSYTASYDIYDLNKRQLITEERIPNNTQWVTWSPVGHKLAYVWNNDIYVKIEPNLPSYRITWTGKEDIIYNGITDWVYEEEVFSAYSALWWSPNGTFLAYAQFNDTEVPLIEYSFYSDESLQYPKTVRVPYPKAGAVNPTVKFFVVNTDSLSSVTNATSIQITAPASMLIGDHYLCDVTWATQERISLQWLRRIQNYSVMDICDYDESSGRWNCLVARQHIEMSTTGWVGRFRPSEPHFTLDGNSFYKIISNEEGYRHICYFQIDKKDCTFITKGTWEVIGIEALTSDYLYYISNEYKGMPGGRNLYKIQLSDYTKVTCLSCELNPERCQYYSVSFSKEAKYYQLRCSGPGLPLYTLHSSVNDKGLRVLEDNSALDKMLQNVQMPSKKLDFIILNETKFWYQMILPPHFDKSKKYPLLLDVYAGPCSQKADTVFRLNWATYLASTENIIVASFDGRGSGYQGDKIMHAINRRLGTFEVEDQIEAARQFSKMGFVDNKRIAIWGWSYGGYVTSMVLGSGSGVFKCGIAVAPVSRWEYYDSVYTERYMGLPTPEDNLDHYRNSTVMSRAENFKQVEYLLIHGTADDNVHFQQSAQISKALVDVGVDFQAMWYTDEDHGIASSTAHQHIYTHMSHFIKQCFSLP

For `Cc1cc(=O)oc2cc(NC(=O)[C@@H]3CCCN3C(=O)CN)ccc12` [GP-AMC, Gly-Pro-7-amido-4-methylcoumarin] (H-Gly-Pro-{AMC}), the “kcat/Km of DPPIV higher than that of APCE” value [1] was about 30 fold, the “kcat, DPPIV” value ([1]; pH 7.5, 22 °C, 20 min) was 1.985 ± 0.102 s⁻¹ and the Km ([1]; read-out: Km, DPPIV, pH 7.5, 22 °C, 20 min) was 63 ± 6 µM. The “kcat, APCE” value [2] was 0.485 ± 0.0183 s⁻¹, the Km [2] was 455 ± 42 µM and the “kcat/Km of APCE lower than the other three substrates” value ([2]; vs MEPLGRQLTSGP-AMC, MEPLGWQLTSGP-AMC, Z-GP-AMC) was 6–51 fold.
In the case of `CC(C)C[C@H](NC(=O)[C@H](CCC(N)=O)NC(=O)[C@H](CCCNC(=N)N)NC(=O)[C@@H](N)Cc1ccccc1)C(=O)N[C@H](C(=O)N[C@@H](CO)C(=O)NCC(=O)N1CCCC[C@H]1C(=O)N[C@@H](CC(N)=O)C(=O)N[C@@H](CCC(N)=O)C(=O)N[C@@H](CCC(=O)O)C(=O)N[C@@H](CCC(N)=O)C(=O)N[C@H](C(=O)O)C(C)C)[C@@H](C)O` [Inhibitor 1, FRQLTSG-pipecolinyl-NQEQV] (H-FRQLTSG[Pip]NQEQV-OH; N-terminus assumed), the “hydrolysis of inhibitor by APCE” value [3] is reported as “slowly hydrolyzed”.
For `CC(C)[C@H](NC(=O)[C@H](CCC(N)=O)NC(=O)[C@H](CCC(=O)O)NC(=O)[C@H](CCC(N)=O)NC(=O)[C@H](CC(N)=O)NC(=O)[C@@H]1CCCCN1C(=O)CNC(=O)COCCOCCNC(=O)[C@H](CCCNC(=N)N)NC(=O)[C@@H](N)Cc1ccccc1)C(=O)O` [Inhibitor 2, FR-peg-G-pipecolinyl-NQEQV] (H-FR[AEEA]G[Pip]NQEQV-OH; N-terminus assumed), the “fraction of inhibitor cleaved by APCE” value ([3]; 1 h incubation, LC/MS) was about 6% and the “hydrolysis of inhibitor by APCE” value [3] was “slowly hydrolyzed”.
For `CC(C)[C@H](NC(=O)[C@H](CCC(N)=O)NC(=O)[C@H](CCC(=O)O)NC(=O)[C@H](CCC(N)=O)NC(=O)[C@H](CC(N)=O)NC(=O)[C@@H]1CCCCN1C(=O)CNC(=O)COCCOCCNC(=O)CNC(=O)[C@@H](N)Cc1ccccc1)C(=O)O` [Inhibitor 3, FG-peg-G-pipecolinyl-NQEQV] (H-FG[AEEA]G[Pip]NQEQV-OH; N-terminus assumed), the “change of Ki relative to inhibitor 2 (P7 Arg replaced with Gly)” value ([4]; printed as Ki reduced) was about 4 fold.
For `N=C(N)NCCC[C@H](NC(=O)[C@@H](N)Cc1ccccc1)C(=O)NCCOCCOCC(=O)NCC(=O)N1CCCC[C@H]1C(N)=O` [Inhibitor 11, FR-peg-G-pipecolinamide] (H-FR[AEEA]G[Pip]-NH2; N-terminus assumed), the “inhibitory effect on APCE” value [4] was “lacked inhibitory properties”.
In the case of `Cc1cc(=O)oc2cc(NC(=O)[C@@H]3CCCN3C(=O)CNC(=O)OCc3ccccc3)ccc12` [Z-GP-AMC, benzyloxycarbonyl- (Z-) Gly-Pro-AMC] (Cbz-Gly-Pro-{AMC}), the “kcat, APCE” value [2] is given as 0.607 ± 0.02 s⁻¹, the Km [2] is given as 90 ± 9 µM and the “increase in catalytic efficiency of recombinant FAP as opposed to Gly-Pro-AMC” value [5] is given as about 18 fold.
In the case of `CC(=O)NCC(=O)N1CCCC1C#N` (stereo not drawn) [acetyl-Gly-Pro-nitrile], the Ki [6] is given as 6.8 µM and the Ki [7] is given as 61 µM.
With APCE (Homo sapiens) the Km [8] was 70 ± 6 µM, the kcat [8] was 0.922 ± 0.025 s⁻¹ and the kcat/Km [8] was 13200 M⁻¹ s⁻¹. It also gave a Km [9] of 21 ± 2 µM, a kcat [9] of 1.17 ± 0.0383 s⁻¹ and a kcat/Km [9] of 55000 M⁻¹ s⁻¹.
With FR-peg-G-pipecolinic acid the “inhibitory effect on APCE” value [4] was “neither of which appeared to have any inhibitory effect”.
With NQEQV the “inhibitory effect on APCE” value [4] was “neither of which appeared to have any inhibitory effect”.
